Cav32 inh – Cav3.2 calcium influx blockers – cell-based, Fluo-4 calcium fluorescence, FDSS, MLSMR library, primary screen | Voltage-dependent T-type calcium channel subunit alpha-1H (Homo sapiens), O95180 | Cav3.2-expressing cells; stronger effect = lower value | B-score at 10 µM | actives 4% (n = 100,000) | AID 449739, 2010;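 active = single-dose well whose peak fluorescence ratio is a statistical outlier from its plate by either plate-standardised score or position-corrected B-score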
CYP2C19 inh – blockers of cytochrome P450 2C19 activity – biochemical, luminescence, ADME assay, primary screen; P33261; CYP2C19 Supersomes, luciferin-H EGE luminescence, 30 min; inhibition, % at 5 µM; actives 21% (n = 96,000); AID 778, 2007;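 active = CYP2C19 inhibition above a set limit at 5 µM in the primary screen, cut at about 50% in these data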;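 note: plate controls were negative control wells for no effect and 2.5 mM tranylcypromine positive control for full effect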
Rev-RRE block – HIV-1 Rev-RRE binding inhibitors, primary screen, biochemical, FRET, protein-RNA interaction; AID 704, 2007; actives 0.79% (n = 97,000); inhibition, % at 8 µM; Rev peptide-RRE RNA binding; P05866;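 active = inhibition above the screen-wide mean plus 3 SD, cut at about 35% in these data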;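 note: 0% = median DMSO wells and 100% = median Neomycin B control wells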
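Test system – labelled RRE RNA duplex and labelled Rev peptide · Signal – fluorescein-to-Cy5 FRET, 480 nm excitation · Evaluation – % inhibition of FRET ratio versus controls · Benchmarks – DMSO low control, neomycin B high control · Incubation – 5 min RNA-compound premix plus 15 min binding step, 25 °C · Medium – HEPES pH 7.5 salt buffer with EDTA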
CYP2C19 act – human CYP2C19 activators, primary screen, biochemical, luminescence; Cytochrome P450 2C19 (Homo sapiens), P33261; recombinant CYP2C19, luciferin-H EGE luminescence; stronger effect = higher value; 0 = fully inhibited enzyme, 1 = untreated enzyme; activation factor at 5 µM; 96,000 tested, under 10 active; AID 1025, 2008;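 active = activation factor of at least 2 at 5 µM in the primary screen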;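 note: 0 = wells with 2.5 mM tranylcypromine and 1 = vehicle-only wells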
CYP2C9 activ – human CYP2C9 activators, primary screen, biochemical, luminescence; recombinant CYP2C9, luciferin-H conversion; stronger effect = higher value; factor 1 = untreated enzyme, 0 = blocked; activation factor at 5 µM; Cytochrome P450 2C9 (Homo sapiens), P11712; actives 1.4% (n = 96,000);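 active = activation factor of 2 or more for CYP2C9 at a 5 µM dose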;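 note: 0 = sulfaphenazole-blocked wells and 1 = vehicle-only wells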
CYP2C9 inhib – blockers of cytochrome P450 2C9 activity – biochemical, luminescence, ADME assay, primary screen. P11712. CYP2C9 Supersomes, luciferin-H conversion. inhibition, % at 5 µM. actives 20% (n = 96,000). AID 777, 2007;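 active = blocking of liver enzyme CYP2C9 beyond about 50% at 5 µM, limit read from the data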
Active calls of the source: *; . = not tested or not shown; [ ] = remark or other dose. The list is not random: actives were taken first. Their share in the collection is about 27%.

SMILES	Cav32 inh	CYP2C19 inh	Rev-RRE block	CYP2C19 act	CYP2C9 activ	CYP2C9 inhib
COc1ccc(Cl)cc1C(=O)NNC(=S)NC(=O)c1cc(-c2ccccc2)nc2ccccc12	.	47.0	-2.0	0.5	0.9	10.5
CC(C)[C@H](NC(=O)c1ccccc1)C(=O)OCC(=O)N1CCc2ccccc2C1	1.8	-12.3	4.9	1.1	1.3	-33.3
O=C(NCc1cccc(C(F)(F)F)c1)C1CCCN(c2ncccn2)C1 (configuration not stated)	0.0973	46.3	2.7	0.5	1	1.5
O=C(c1cccc(F)c1)N1CCN(C(=O)C2CC2)CC1	-0.517	42.2	6.3	0.6	0.9	13.1
COC(=O)C1=C(C)NC(=O)NC1c1cccc(OC)c1OCc1ccccc1 (configuration not stated)	.	19.4	0.3	0.8	0.2	76.7*
CC(C)C(c1nnnn1Cc1ccccc1)N1CCN(Cc2ccco2)CC1 (configuration not stated)	0.195	9.4	-1.9	0.9	0.8	20.3
CCOc1ccc(S(=O)(=O)N2CCN(C(=O)c3sccc3C)CC2)cc1	-0.719	74.1*	0.8	0.3	0.7	31.6
Cc1cccc(N(C)c2cc(C)nc3nc(C)nn23)c1	0.589	.	.	.	.	.
CC(C)(C)n1nc2c(c1NC(=O)c1ccc(S(=O)(=O)N3CCCC3)cc1)CSC2	-3.47*	-11.2	4.2	1.1	0.6	35.8
O=C(O)C1CC=CCC1C(=O)Nc1cccc(C(=O)N2CCCCC2)c1 (configuration not stated)	1.01	-19.9	0.4	1.2	1.3	-27.2
O=c1[nH]c2cc3c(cc2cc1CN(Cc1ccccc1)Cc1nnnn1Cc1ccco1)OCCO3	0.118	1.6	14.9	1	1	4.5
CC(NC(=O)CN1C(=O)NC(Cc2ccccc2)(Cc2ccccc2)C1=O)C12CC3CC(CC(C3)C1)C2 (configuration not stated)	-5.15*	20.8	-3.2	0.8	0.9	7.7
COc1ccc(-c2cc3nc(C4CCN(C(=O)OC(C)(C)C)CC4)c(C(=O)O)cn3n2)cc1	-0.786	-5.0	-0.4	1.1	0.2	75.3*
N#Cc1c(-c2ccccc2)ccn(Cc2cccc(Cl)c2)c1=O	-1.12	77.4*	3.6	0.2	0.5	51.4*
C=CCc1ccc(OCC(O)COc2ccc(CC=C)cc2OC)c(OC)c1	-8.86*	96.9*	2.7	0	0.1	92.9*
CCCN1C(=O)/C(=C/C=C2\N(CC)c3ccccc3C2(C)C)SC1=S	-4.5*	14.0	136.2*[fluorescence artefact?]	0.9	0.7	32.9
O=C1NCCCC1C(=O)N1CCN(C(c2ccccc2)c2ccccc2)CC1 (configuration not stated)	0.265	-4.9	.	1	1	2.2
O=C(Cn1c(=O)oc2cc(S(=O)(=O)N3CCCC3)ccc21)N1CCCC1	-0.461	8.6	5.3	0.9	0.8	20.5
CC(C)NC(=O)CSc1nncn1-c1ccccc1	0.629	-6.7	.	1.1	1.1	-7.1
COc1ccc(C)cc1S(=O)(=O)N(C)CC(=O)NCc1ccco1	0.331	27.0	2.9	0.7	0.5	51.4*
Cc1ccc(N(CC(N)=O)C2SC(=O)N(C)C2=O)cc1 (configuration not stated)	-0.123	17.2	.	0.8	1	-4.6
O=C1c2ccccc2C(=O)N1CCSc1ccccc1	-0.548	52.3*	8.0	0.5	0.8	22.2
CCc1ccc(N(C(=O)CCC(=O)Nc2cc(C)on2)C(C(=O)NC2CCCC2)c2ccco2)cc1 (configuration not stated)	-2.79	.	-2.8	.	.	.
Clc1ccccc1-c1ccc(CN2CCN(c3ccccc3)CC2)o1	.	74.3*	11.3	0.3	0.4	64.4*
CN(c1ccccc1C(=O)Nc1ccc(S(=O)(=O)N2CCCC2)cc1)S(C)(=O)=O	-0.452	8.2	2.0	0.9	0.4	63.9*
SMILES	Cav32 inh	CYP2C19 inh	Rev-RRE block	CYP2C19 act	CYP2C9 activ	CYP2C9 inhib
CCc1ccccc1NC(=O)CN1CCC(NC(=O)COC)CC1	-0.783	7.8	-0.8	0.9	0.9	13.6
CCn1c2ccccc2c2cc(NC(=O)CSc3nnc(-c4ccccc4OC)n3N)ccc21	-3.18	93.8*	6.5	0.1	0.4	57.6*
NCCCC[C@@H]1NC(=O)c2cc([N+](=O)[O-])cc(I)c2SC[C@@H](C(N)=O)NC(=O)[C@H](Cc2ccc(O)cc2)NC1=O	1.04	.	.	.	.	.
Oc1c(Cl)cc(Cl)cc1C=Nc1ccc(Br)cc1	-7.58*	8.7	18.9	0.9	0.9	11.9
Cc1cc(Cl)c(S(=O)(=O)NC(C(=O)O)C(C)C)cc1OCC(=O)NC1CCCCC1 (configuration not stated)	0.653	3.2	-2.9	1	0.7	27.2
COc1ccc(NC(=O)CSc2nnc(-c3ccco3)n2C)cc1	0.766	92.5*	.	0.1	0.1	93.3*
CCOC(=O)N1CCN(C(=O)CSc2cc(C)nc3c(-c4ccccc4OC)c(C)nn23)CC1	1.39	27.7	3.0	0.7	0.6	41.5
CC(C)(C)NC(=O)CSC(=Nc1ccc(F)cc1)NC#N	0.275	72.1*	4.1	0.3	0.6	41.3
COc1cccc(OCc2nnc(SCC(=O)NCc3ccco3)n2CCc2ccccc2)c1	-7.58*	88.1*	1.1	0.1	0.1	90.8*
N#CCCN(C(=O)Nc1ccccc1)c1ccccc1	.	59.9*	2.6	0.4	0.9	7.1
Cc1ccc2[nH]c3c(N4CCN(Cc5ccc6c(c5)OCO6)CC4)ncnc3c2c1	.	50.0*	15.6	0.5	0.1	88.1*
Cc1ccc(-c2nnn(CC(=O)N(Cc3ccco3)C(C(=O)NC3CCCC3)c3cccs3)n2)o1 (configuration not stated)	-0.651	.	7.9	.	.	.
O=C(CN1C(=O)CSc2ccccc21)Nc1ccc2c(c1)OCCO2	-0.103	29.6	4.1	0.7	2.2*	-118.5
CC(C)C(C(=O)N1CCOCC1)N1C(=O)c2ccccc2C1=O (configuration not stated)	0.462	13.9	2.7	0.9	0.9	13.8
COC(=O)c1c(NC(=O)Cn2nc(C(F)F)cc2C(F)F)sc(C)c1C	-1.26	33.6	13.6	0.7	0.8	22.8
COc1ccc(C(=O)Nc2cc(OC)cc(OC)c2)cc1	0.336	86.2*	-2.6	0.1	1.1	-9.7
O=C(Cc1ccc(F)cc1)Nc1c2c(nn1-c1cccc(Cl)c1)CS(=O)C2 (configuration not stated)	0.71	100.4*	1.5	0	0.6	37.6
O=C(COc1ccc(F)cc1)NC1CC1	0.298	-0.4	1.6	1	1	-4.0
O=C(NCC1CC1)c1cc(-c2ccccc2)nn1CC1CC(c2cccc([N+](=O)[O-])c2)=NO1 (configuration not stated)	-0.596	.	.	.	.	.
Cc1[nH]c2ccccc2c1C(=O)CN1CCN(C/C=C/c2ccccc2)CC1	-3.73	5.9	4.6	0.9	1.1	-6.2

Screening results: PubChem, several laboratories
